Among the data in ChEMBL document CHEMBL1135612, “Identification of potent and selective small-molecule inhibitors of caspase-3 through the use of extended tethering and structure-based drug design” (J Med Chem, 2002) are Ki values, retold here.

The target in one assay is T1, Caspase-3 (Homo sapiens, UniProt P42574).
T1 sequence (P42574 whole entry): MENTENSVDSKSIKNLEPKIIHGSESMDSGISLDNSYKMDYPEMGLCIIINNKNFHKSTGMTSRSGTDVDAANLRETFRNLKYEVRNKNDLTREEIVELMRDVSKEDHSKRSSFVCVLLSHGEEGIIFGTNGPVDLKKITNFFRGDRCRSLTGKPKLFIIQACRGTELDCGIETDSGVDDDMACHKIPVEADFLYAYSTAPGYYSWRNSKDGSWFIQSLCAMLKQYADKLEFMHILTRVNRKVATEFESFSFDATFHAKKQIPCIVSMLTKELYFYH
Briefly: Inhibitory activity against Caspase-3.

A further assay deals with T2, Caspase-4 (Homo sapiens, UniProt P49662).
T2 sequence (P49662 whole entry): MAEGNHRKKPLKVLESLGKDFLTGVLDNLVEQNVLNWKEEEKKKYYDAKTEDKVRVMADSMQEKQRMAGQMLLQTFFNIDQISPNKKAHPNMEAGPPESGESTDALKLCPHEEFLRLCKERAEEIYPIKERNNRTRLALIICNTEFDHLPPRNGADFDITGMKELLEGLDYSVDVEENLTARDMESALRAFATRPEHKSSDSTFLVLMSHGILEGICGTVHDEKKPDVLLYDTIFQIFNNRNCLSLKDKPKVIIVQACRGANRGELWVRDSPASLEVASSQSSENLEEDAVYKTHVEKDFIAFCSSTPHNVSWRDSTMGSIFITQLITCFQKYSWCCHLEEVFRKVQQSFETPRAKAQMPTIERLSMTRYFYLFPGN
Briefly: Inhibitory activity against Caspase-4. Summed up:
(§1)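 Human recombinant caspase-1 (3 nM; 4 µM Ac-WEHD-AFC), -2 (17 nM; 40 µM Ac-VDVAD-AFC), -4 (60 nM; 30 µM Ac-WEHD-AFC) or -6 (2 nM; 7 µM Ac-VEID-AFC), final concentrations. Buffer: 25 mM HEPES pH 7.4, 0.1% CHAPS, 50 mM KCl, 5 mM β-ME. Enzyme preincubated 30 min RT with compound titrated in DMSO. Substrate starts reaction. AFC kinetics (ex 365/em 495 nm) read 15 min RT. IC50 from four-parameter fit.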

A further assay addresses T3, Caspase-5 (Homo sapiens, UniProt P51878).
T3 sequence (P51878 whole entry): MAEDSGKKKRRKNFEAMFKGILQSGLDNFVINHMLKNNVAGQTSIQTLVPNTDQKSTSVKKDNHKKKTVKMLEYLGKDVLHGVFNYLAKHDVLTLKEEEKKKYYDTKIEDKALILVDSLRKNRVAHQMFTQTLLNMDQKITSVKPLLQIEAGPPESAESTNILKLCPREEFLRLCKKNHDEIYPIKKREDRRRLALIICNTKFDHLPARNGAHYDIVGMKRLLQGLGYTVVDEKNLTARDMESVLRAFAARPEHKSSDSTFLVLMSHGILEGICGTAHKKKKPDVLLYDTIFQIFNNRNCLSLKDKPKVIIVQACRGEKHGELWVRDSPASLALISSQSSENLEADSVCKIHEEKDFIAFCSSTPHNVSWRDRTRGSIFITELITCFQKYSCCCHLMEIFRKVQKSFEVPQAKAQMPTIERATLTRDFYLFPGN
The assay can be described thus: Inhibitory activity against Caspase-5. Summed up:
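Recombinant human caspase-5 at 83 nM, final, with 30 µM Ac-WEHD-AFC in 100 mM HEPES pH 7.4, 10% sucrose, 0.1% CHAPS, 200 mM NaCl, 10 mM DTT. Enzyme and DMSO-titrated compound stood together 30 min at RT before substrate addition. Fluorescence (ex 365/em 495 nm) followed kinetically 15 min at RT. IC50 came from a four-parameter curve fit.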

The target in the next assay is T4, Caspase-6 (Homo sapiens, UniProt P55212).
T4 sequence (P55212 whole entry): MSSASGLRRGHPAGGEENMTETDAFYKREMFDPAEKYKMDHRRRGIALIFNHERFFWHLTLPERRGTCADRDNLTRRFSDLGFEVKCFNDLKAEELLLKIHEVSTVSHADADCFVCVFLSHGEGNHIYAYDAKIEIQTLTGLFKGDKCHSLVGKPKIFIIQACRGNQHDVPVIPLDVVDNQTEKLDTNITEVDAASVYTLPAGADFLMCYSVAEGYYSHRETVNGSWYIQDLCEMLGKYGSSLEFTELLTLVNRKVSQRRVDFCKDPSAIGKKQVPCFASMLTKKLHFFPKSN
The assay can be described thus: Inhibitory activity against Caspase-6. Summed up:
as §1

The target of a further assay is T5, Caspase-2 (Homo sapiens, UniProt P42575).
T5 sequence (P42575 whole entry): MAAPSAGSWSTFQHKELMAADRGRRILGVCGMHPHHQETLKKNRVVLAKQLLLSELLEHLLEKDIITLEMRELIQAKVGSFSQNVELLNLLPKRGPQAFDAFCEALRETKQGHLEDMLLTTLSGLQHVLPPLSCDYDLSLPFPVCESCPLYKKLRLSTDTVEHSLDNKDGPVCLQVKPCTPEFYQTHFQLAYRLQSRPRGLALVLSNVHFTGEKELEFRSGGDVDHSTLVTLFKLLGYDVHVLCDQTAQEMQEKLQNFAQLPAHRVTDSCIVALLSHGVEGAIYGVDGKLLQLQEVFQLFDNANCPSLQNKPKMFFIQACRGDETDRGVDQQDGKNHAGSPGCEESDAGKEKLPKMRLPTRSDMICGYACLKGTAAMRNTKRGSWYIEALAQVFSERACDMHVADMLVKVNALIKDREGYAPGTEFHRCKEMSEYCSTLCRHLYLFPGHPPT
Briefly: Inhibitory activity against of Caspase-2. The procedure, abridged: as §1

In another assay the target is T6, Caspase-1 (Homo sapiens, UniProt P29466).
T6 sequence (P29466 whole entry): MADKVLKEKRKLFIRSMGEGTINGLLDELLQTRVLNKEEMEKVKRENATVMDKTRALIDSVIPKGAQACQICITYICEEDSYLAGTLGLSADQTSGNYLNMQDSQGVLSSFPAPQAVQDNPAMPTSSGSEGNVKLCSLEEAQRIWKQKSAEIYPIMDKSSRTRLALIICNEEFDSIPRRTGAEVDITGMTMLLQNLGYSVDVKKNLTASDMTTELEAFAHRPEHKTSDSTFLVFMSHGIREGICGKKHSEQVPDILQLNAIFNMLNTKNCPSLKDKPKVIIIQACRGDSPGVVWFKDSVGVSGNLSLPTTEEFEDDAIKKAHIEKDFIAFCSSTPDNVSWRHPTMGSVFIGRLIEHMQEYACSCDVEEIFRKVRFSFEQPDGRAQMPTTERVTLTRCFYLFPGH
The assay can be described thus: Inhibitory activity against of Caspase-1. The procedure, abridged: as §1

Another assay deals with Caspase-8 (Homo sapiens, UniProt Q14790). Briefly: Inhibitory activity against Caspase-8. The procedure, abridged: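 In-house expressed, purified human caspase-8 at 10 nM, final, with 3 µM Ac-IETD-AFC in 100 mM HEPES pH 7.4, 10% sucrose, 0.1% CHAPS, 10 mM DTT. Enzyme was preincubated 30 min at RT with DMSO-titrated compound, and substrate started the reaction. Fluorescence (ex 365/em 495 nm) was read kinetically for 15 min at RT. IC50 came from a four-parameter fit.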

For a further assay, the target named is T7, Caspase-7 (Homo sapiens, UniProt P55210).
T7 sequence (P55210 whole entry): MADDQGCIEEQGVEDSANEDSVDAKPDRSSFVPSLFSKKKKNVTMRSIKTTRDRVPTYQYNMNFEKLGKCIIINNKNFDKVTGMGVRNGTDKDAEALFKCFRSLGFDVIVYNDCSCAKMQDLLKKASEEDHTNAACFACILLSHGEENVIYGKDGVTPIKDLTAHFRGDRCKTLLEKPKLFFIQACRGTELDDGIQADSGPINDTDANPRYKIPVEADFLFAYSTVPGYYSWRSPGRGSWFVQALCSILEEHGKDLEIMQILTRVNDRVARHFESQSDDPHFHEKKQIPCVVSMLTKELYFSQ
The assay can be described thus: Inhibitory activity against Caspase-7. Summed up: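 Caspase-7 assay: 1 nM recombinant human enzyme and 30 µM Ac-DEVD-AFC, final, in 25 mM HEPES pH 7.4, 0.1% CHAPS, 50 mM KCl, 5 mM CaCl2, 5 mM β-ME. Enzyme preincubated 30 min RT with compound titrated in DMSO, then substrate added. Kinetic AFC fluorescence (ex 365/em 495 nm) over 15 min at RT. IC50 by four-parameter fit.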

Where only a bound is given, the exact number is not on record here.

Chain of Caspase-8 (Q14790 217-374 limits assumed): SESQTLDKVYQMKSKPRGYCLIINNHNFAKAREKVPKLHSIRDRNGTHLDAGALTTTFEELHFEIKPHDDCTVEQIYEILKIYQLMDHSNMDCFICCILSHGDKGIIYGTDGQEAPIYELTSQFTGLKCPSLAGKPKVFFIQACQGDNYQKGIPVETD
Chain of Caspase-8 (Q14790 385-479 limits assumed): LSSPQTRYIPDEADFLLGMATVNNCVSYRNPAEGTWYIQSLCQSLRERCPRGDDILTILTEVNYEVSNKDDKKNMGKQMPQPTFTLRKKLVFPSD

For the compound `CN(Cc1ccc(O)c(C(=O)O)c1)Cc1ccc(C(=O)N[C@@H](CC(=O)O)C(=O)CSCc2ccccc2Cl)s1`, the Ki at Caspase-3 is 0.09 µM; on Caspase-4 it was 96 µM; on Caspase-5 it was 98 µM; on Caspase-6, 22 µM; at Caspase-2, 30 µM; at Caspase-1 it was 12 µM. Besides, the Ki on Caspase-8 is 4 µM; on Caspase-7, 0.19 µM.
In the case of `O=C[C@H](CC(=O)O)NC(=O)c1ccc(CNS(=O)(=O)c2ccc(O)c(C(=O)O)c2)s1`, the Ki came to 0.12 µM at Caspase-3; 38 µM at Caspase-4; 24 µM on Caspase-5; 0.54 µM at Caspase-6; 21 µM at Caspase-2; 1.9 µM at Caspase-1. Moreover, the Ki is 0.05 µM on Caspase-8 and 0.12 µM at Caspase-7.
Take `O=C[C@H](CC(=O)O)NC(=O)c1ccc(CNS(=O)(=O)c2ccc(O)c(C(=O)O)c2)cc1`: the Ki on Caspase-3 worked out at 0.2 µM; at Caspase-4, 21 µM; at Caspase-5 it was 12 µM; at Caspase-6 it was 1 µM; at Caspase-2 it was 9 µM; on Caspase-1, 0.16 µM. For the same compound, the Ki worked out at 0.15 µM at Caspase-8 and 0.47 µM on Caspase-7.
Turning to `O=C(O)C[C@H](NC(=O)c1cnc(CNS(=O)(=O)c2ccc(O)c(C(=O)O)c2)s1)C(=O)CSCc1ccccc1Cl`, the Ki at Caspase-3 was found to be 0.03 µM; at Caspase-4, 13 µM; at Caspase-5, 23 µM; on Caspase-6, 2.3 µM; at Caspase-2 it was 16 µM; on Caspase-1 it was 8.3 µM. Moreover, the Ki was determined as 19 µM at Caspase-8 and 0.09 µM on Caspase-7.
As to `O=C[C@H](CC(=O)O)NC(=O)c1ccc(CNS(=O)(=O)c2ccc(O)c(C(=O)O)c2)nc1`, the inhibition constant Ki at Caspase-3 amounted to 0.05 µM; at Caspase-4 it was 92 µM; on Caspase-5, 22 µM; at Caspase-6, 1.4 µM; on Caspase-2 it was 0.96 µM; on Caspase-8 it was 0.88 µM. The compound also gave a Ki at Caspase-7 of 0.13 µM.
Consider `O=C(O)C[C@H](NC(=O)c1ccc(CNS(=O)(=O)c2ccc(O)c(C(=O)O)c2)s1)C(=O)CSCc1ccccc1Cl`, for which the Ki on Caspase-3 is 0.02 µM; on Caspase-4, more than 100 µM; at Caspase-5, 63 µM; on Caspase-6, 9.7 µM; at Caspase-2, 64 µM; on Caspase-1, 3.2 µM. Further, the Ki on Caspase-8 turned out to be 0.33 µM; on Caspase-7, 0.13 µM.
On to `O=C(O)C[C@H](NC(=O)c1cnc(CNS(=O)(=O)c2ccc(O)c(C(=O)O)c2)nc1)C(=O)CSCc1ccccc1Cl`, for which the Ki on Caspase-3 was found to be 0.02 µM; at Caspase-4, 22 µM; on Caspase-5, 32 µM; on Caspase-6, 0.19 µM; on Caspase-2 it was 30 µM; at Caspase-1 it was 25 µM. Further, the Ki on Caspase-8 came to 28 µM; on Caspase-7 it was 0.09 µM.
As for `Cc1cc(CNS(=O)(=O)c2ccc(O)c(C(=O)O)c2)sc1C(=O)N[C@@H](CC(=O)O)C(=O)CSCc1ccccc1Cl`, the Ki at Caspase-3 worked out at 0.04 µM; on Caspase-4 it was 27 µM; on Caspase-5 it was 36 µM; on Caspase-6 it was 2.4 µM; at Caspase-2, 37 µM; on Caspase-1, 2.7 µM. Further, the Ki at Caspase-8 was 0.71 µM; on Caspase-7, 0.94 µM.

For orientation: Ki means the dissociation constant of the complex between target and ligand, obtained from inhibition or displacement.
